What all share (assay type): functional
In assay [1] the test system is Escherichia coli. Nature of the assay: Antimicrobial activity in Escherichia coli DIH-1 expressing beta-lactamase VIM-19 by Etest. An outline of the steps:
(§1)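 MICs read by Etest on Mueller-Hinton agar incubated at 37°C. Susceptibility was categorized according to CLSI guidelines. Transconjugants were obtained in E. coli J53 by liquid mating at 37°C, with selection on agar containing amoxicillin (50 μg/ml) and azide (100 μg/ml).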

Assay [2] has as its system Klebsiella pneumoniae. Nature of the assay: Antimicrobial activity in Klebsiella pneumoniae DIH-2 clinical isolate expressing beta-lactamase VIM-19 by Etest.
Assay [3] relates to Escherichia coli. Nature of the assay: microbe, parasite or virus in culture. The following applies: TOP10.
The test system of assay [4] is Escherichia coli. Nature of the assay: microbe, parasite or virus in culture. To be noted: TOP10. The source holds these as a separate data set.
For assay [5], the system named is Escherichia coli. Nature of the assay: Antimicrobial activity in Escherichia coli J53 transconjugate with Escherichia coli DIH-1 expressing natural plasmid containing beta-lactamase VIM-19. In short, it runs like this:
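Transconjugants came from liquid mating-out at 37°C with azide-resistant E. coli J53 as recipient, selected on agar with amoxicillin (50 μg/ml) plus azide (100 μg/ml). MICs were then read by Etest on Mueller-Hinton agar at 37°C and interpreted per CLSI.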

The test system of assay [6] is Escherichia coli. The experiment in a line: Antimicrobial activity in Escherichia coli TOP10 strain. An outline of the steps:
(§2)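 MICs were determined by Etest on Mueller-Hinton agar plates incubated at 37°C. Susceptibility was interpreted according to CLSI guidelines.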

Assay [7] has as its system Escherichia coli. Nature of the assay: Antimicrobial activity in Escherichia coli J53 strain. An outline of the steps:
as §2

Assay [8] relates to Escherichia coli. Nature of the assay: Antimicrobial activity in Escherichia coli DIH-1 expressing beta-lactamase VIM-19 by Etest in presence of 4 ug/ml clavulanic acid. In short, it runs like this:
as §1

Assay [9] has as its system Klebsiella pneumoniae. Nature of the assay: Antimicrobial activity in Klebsiella pneumoniae DIH-2 clinical isolate expressing beta-lactamase VIM-19 by Etest in presence of 4 ug/ml clavulanic acid. In short, it runs like this:
as §1

The test system of assay [10] is Escherichia coli. Nature of the assay: Antimicrobial activity in Escherichia coli TOP10 hourbouring recombinant plasmid VIM-19 by Etest in presence of 4 ug/ml clavulanic acid. An outline of the steps:
as §1

For assay [11], the system named is Escherichia coli. Nature of the assay: Antimicrobial activity in Escherichia coli TOP10 hourbouring recombinant plasmid VIM-4 by Etest in presence of 4 ug/ml clavulanic acid. In short, it runs like this:
as §1

Assay [12] relates to Escherichia coli. The experiment in a line: Antimicrobial activity in Escherichia coli J53 transconjugate with Escherichia coli DIH-1 expressing natural plasmid containing beta-lactamase VIM-19 in presence of 4 ug/ml clavulanic acid. An outline of the steps: as §1
In assay [13] the test system is Escherichia coli. Nature of the assay: Antimicrobial activity in Escherichia coli TOP10 strain in presence of 4 ug/ml clavulanic acid. In short, it runs like this:
(§3)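 MIC by Etest on Mueller-Hinton agar plates at 37°C, with susceptibility interpreted per CLSI guidelines.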

Assay [14] has as its system Escherichia coli. Nature of the assay: Antimicrobial activity in Escherichia coli J53 strain in presence of 4 ug/ml clavulanic acid. In short, it runs like this: as §3
For assay [15], the system named is Escherichia coli. The experiment in a line: microbe, parasite or virus in culture. The following applies: TOP10. The source holds these as a separate data set.
The test system of assay [16] is Escherichia coli. Nature of the assay: microbe, parasite or virus in culture. The following applies: TOP10. This is another data set of the same source.
In assay [17] the test system is Escherichia coli. The experiment in a line: Antimicrobial activity in Escherichia coli DIH-1 expressing beta-lactamase VIM-19 by Etest in presence of 4 ug/ml Tazobactam. An outline of the steps:
as §1

In assay [18] the test system is Klebsiella pneumoniae. The experiment in a line: Antimicrobial activity in Klebsiella pneumoniae DIH-2 clinical isolate expressing beta-lactamase VIM-19 by Etest in presence of 4 ug/ml Tazobactam. In short, it runs like this: as §1
The test system of assay [19] is Escherichia coli. Nature of the assay: Antimicrobial activity in Escherichia coli TOP10 hourbouring recombinant plasmid VIM-19 by Etest in presence of 4 ug/ml Tazobactam. In short, it runs like this:
(§4)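 Recombinant plasmids were carried in the TOP10 cloning host. The N215K variant was made by site-directed mutagenesis using pVIM-1 as PCR template. MIC by Etest on Mueller-Hinton agar at 37°C, with CLSI interpretation.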

Assay [20] relates to Escherichia coli. The experiment in a line: Antimicrobial activity in Escherichia coli TOP10 hourbouring recombinant plasmid VIM-4 by Etest in presence of 4 ug/ml Tazobactam. An outline of the steps: as §4
Assay [21] relates to Escherichia coli. The experiment in a line: Antimicrobial activity in Escherichia coli TOP10 strain harbouring recombinant plasmid VIM-1 by Etest in presence of 4 ug/ml Tazobactam. In short, it runs like this:
as §4

In assay [22] the test system is Escherichia coli. Nature of the assay: Antimicrobial activity in Escherichia coli TOP10 harbouring recombinant plasmid VIM-1-N215K by Etest in presence of 4 ug/ml Tazobactam. An outline of the steps:
as §4

Assay [23] has as its system Escherichia coli. Nature of the assay: Antimicrobial activity in Escherichia coli J53 transconjugate with Escherichia coli DIH-1 expressing natural plasmid containing beta-lactamase VIM-19 in presence of 4 ug/ml Tazobactam. An outline of the steps: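 Transconjugant came from liquid mating-out at 37°C into azide-resistant J53, selected on agar with amoxicillin (50 μg/ml) plus azide (100 μg/ml). MIC by Etest on Mueller-Hinton agar at 37°C, with CLSI interpretation.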

Assay [24] deals with Escherichia coli. Nature of the assay: Antimicrobial activity in Escherichia coli TOP10 strain in presence of 4 ug/ml Tazobactam. An outline of the steps: as §3
Assay [25] concerns Escherichia coli. The experiment in a line: Antimicrobial activity in Escherichia coli J53 strain in presence of 4 ug/ml Tazobactam. An outline of the steps:
as §3

In brackets after ≈: the same amount, converted by molar mass. Bounds are passed on as bounds.

The values that follow come from ChEMBL document CHEMBL1212781, “VIM-19, a metallo-beta-lactamase with increased carbapenemase activity from Escherichia coli and Klebsiella pneumoniae” (2010).

Take `CC1(C)S[C@@H]2[C@H](NC(=O)[C@H](N)c3ccc(O)cc3)C(=O)N2[C@H]1C(=O)O` [AMOXICILLIN]: the MIC in assay [1] is greater than 512 µg/mL; in assay [2], greater than 512 µg/mL; in assay [3] it was greater than 512 µg/mL; in assay [4], greater than 512 µg/mL; in [5], greater than 512 µg/mL; in assay [6], 4 µg/mL (≈ 10.9 µM). Moreover, the MIC in assay [7] is 4 µg/mL (≈ 10.9 µM); in assay [8], greater than 512 µg/mL; in [9], greater than 512 µg/mL; in assay [10] it was greater than 512 µg/mL; in assay [11], greater than 512 µg/mL; in assay [12], greater than 512 µg/mL. Also, the MIC in [13] and in assay [14] was 4 µg/mL throughout.

Turning to `CCN1CCN(C(=O)N[C@@H](C(=O)N[C@@H]2C(=O)N3[C@@H]2SC(C)(C)[C@@H]3C(=O)O)c2ccccc2)C(=O)C1=O` [PIPERACILLIN], the MIC is greater than 512 µg/mL in assay [1]; greater than 512 µg/mL in [2]; 256 µg/mL (≈ 495 µM) in [3]; 256 µg/mL (≈ 495 µM) in [4]; 256 µg/mL (≈ 495 µM) in assay [15]; 256 µg/mL (≈ 495 µM) in [16]. The MIC is 256 µg/mL (≈ 495 µM) in [5]; 1 µg/mL (≈ 1.93 µM) in assay [6]; 1 µg/mL (≈ 1.93 µM) in [7]; greater than 512 µg/mL in assay [17]; greater than 512 µg/mL in [18]; 256 µg/mL in [19]. For the same molecule, the MIC was 256 µg/mL in assay [20]; 256 µg/mL in [21]; 256 µg/mL in [22]; 256 µg/mL in [23]; 1 µg/mL in assay [24]; 1 µg/mL in assay [25].
